According to ChEMBL document CHEMBL3526089, “Selective mechanism-based inactivation of CYP3A4 by CYP3cide (PF-04981517) and its utility as an in vitro tool for delineating the relative roles of CYP3A4 versus CYP3A5 in the metabolism of drugs” (Drug Metab Dispos, 2012):

How the values were obtained:
Format in all cases: ADME
Settings in all cases: recombinant enzyme
Cytochrome P450 3A5 [1] = target: T1, Cytochrome P450 3A5 (Homo sapiens, UniProt P20815); assay: Drug metabolism assessed as human recombinant CYP3A5 in presence of human P450 oxidoreductase and b5-mediated compound formation at 10 uM by HPLC-MS analysis in presence of KCN
T1 sequence (P20815 whole entry): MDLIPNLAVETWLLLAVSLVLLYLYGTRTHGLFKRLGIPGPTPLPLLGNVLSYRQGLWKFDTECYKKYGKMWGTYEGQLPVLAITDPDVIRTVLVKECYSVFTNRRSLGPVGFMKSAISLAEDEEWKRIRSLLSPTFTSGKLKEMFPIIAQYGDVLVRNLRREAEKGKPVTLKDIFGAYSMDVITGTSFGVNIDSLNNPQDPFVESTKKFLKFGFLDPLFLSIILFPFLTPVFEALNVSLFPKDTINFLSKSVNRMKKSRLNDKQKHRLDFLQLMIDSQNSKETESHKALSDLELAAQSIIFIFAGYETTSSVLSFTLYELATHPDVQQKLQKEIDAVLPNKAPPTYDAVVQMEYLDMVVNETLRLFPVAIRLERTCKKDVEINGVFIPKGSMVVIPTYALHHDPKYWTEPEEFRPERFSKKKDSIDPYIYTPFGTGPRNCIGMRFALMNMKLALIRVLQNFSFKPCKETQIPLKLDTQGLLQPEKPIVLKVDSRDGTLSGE
Procedure, shortened: (§1)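 Recombinant CYP3A4 or CYP3A5 (50 pmol/ml final) added, without preincubation, to 10 µM CYP3cide with NADPH (final 1 mM) in 100 mM phosphate pH 7.4. Trapping incubations also held 200 µM KCN or 5 mM GSH (final). Incubated 1 h at 37°C, quenched with acetonitrile, dried, reconstituted. Metabolites analysed by LC/Orbitrap ESI-MS.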

Cytochrome P450 3A5 [2] = target: T1, Cytochrome P450 3A5; assay: Drug level assessed as human recombinant CYP3A5 in presence of human P450 oxidoreductase and b5-mediated drug metabolism treated with 10 uM of PF-04981517 by HPLC-MS analysis in presence of KCN and NADPH; procedure, shortened: as §1
Cytochrome P450 3A4 [3] = target: T2, Cytochrome P450 3A4 (Homo sapiens, UniProt P08684); assay: Drug level assessed as human recombinant CYP3A4 in presence of human P450 oxidoreductase and b5-mediated drug metabolism treated with 10 uM of PF-04981517 by HPLC-MS analysis in presence of NADPH; procedure, shortened: as §1
T2 sequence (P08684 whole entry): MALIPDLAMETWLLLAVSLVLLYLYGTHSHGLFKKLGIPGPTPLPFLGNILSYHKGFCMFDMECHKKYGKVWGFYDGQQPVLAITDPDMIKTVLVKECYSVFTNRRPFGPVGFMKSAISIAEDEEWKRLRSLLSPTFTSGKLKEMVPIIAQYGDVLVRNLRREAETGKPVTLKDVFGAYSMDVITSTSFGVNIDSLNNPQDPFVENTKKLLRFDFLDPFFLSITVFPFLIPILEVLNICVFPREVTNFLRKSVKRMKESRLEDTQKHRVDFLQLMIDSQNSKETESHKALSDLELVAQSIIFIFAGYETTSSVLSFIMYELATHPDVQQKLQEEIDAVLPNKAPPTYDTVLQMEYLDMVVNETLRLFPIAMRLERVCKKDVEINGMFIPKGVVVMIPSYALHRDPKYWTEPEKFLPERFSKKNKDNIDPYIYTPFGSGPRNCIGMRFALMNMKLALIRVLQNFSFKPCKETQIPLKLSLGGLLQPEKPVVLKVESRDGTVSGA

Cytochrome P450 3A4 [4] = target: T2, Cytochrome P450 3A4; assay: Drug level assessed as human recombinant CYP3A4 in presence of human P450 oxidoreductase and b5-mediated drug metabolism treated with 10 uM of PF-04981517 by HPLC-MS analysis in presence of KCN and NADPH; procedure, shortened: as §1
Cytochrome P450 3A5 [5] = target: T1, Cytochrome P450 3A5; assay: Drug level assessed as human recombinant CYP3A5 in presence of human P450 oxidoreductase and b5-mediated drug metabolism treated with 10 uM of PF-04981517 by HPLC-MS analysis in presence of NADPH; procedure, shortened: as §1

SMILES	Drug metabolism (Cytochrome P450 3A5 [1])	Drug metabolism (Cytochrome P450 3A5 [2])	Drug metabolism (Cytochrome P450 3A4 [3])	Drug metabolism (Cytochrome P450 3A4 [4])	Drug metabolism (Cytochrome P450 3A5 [5])
Cc1ccc(-c2c(-c3nn(C)c4ncnc(N5CC[C@H](N6CCCCC6=O)C5)c34)cnn2C)cc1	metabolite_detected	–	–	–	–
Cc1ccc(-c2c(-c3nn(C)c4ncnc(N5CC[C@H](N)C5)c34)cnn2C)cc1	metabolite_detected	–	–	–	–
Cc1ccc(-c2c(-c3nn(C)c4ncnc(N5CC[C@H](N6CCCCC6)C5)c34)cnn2CO)cc1	–	metabolite_detected	metabolite_detected	metabolite_detected	metabolite_detected
Cc1ccc(-c2c(-c3nn(C)c4ncnc(N5CC[C@H]([N+]6=CCCCC6)C5)c34)cnn2C)cc1	–	metabolite_detected	metabolite_detected	metabolite_detected	metabolite_detected
